CAL PDZ FP-1 – CAL PDZ (human) peptide binding inhibition. Q9HD26. purified CAL PDZ, TMR-peptide fluorescence polarization, 1 h. inhibition, % at 24.9 µM. 300,000 compounds, 0.92% hits. AID 602252;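 active = mean inhibition of at least 30% with at least half of replicates also reaching 30%; inconclusive = no clear call, values can overlap the other calls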
ARNT TACC3 PPI – disrupts binding between human ARNT and TACC3; Q9Y6A5; AlphaScreen His-ARNT PAS-B/GST-TACC3 binding, luminescence; TACC3 fragment carries E629A point mutation; inhibition, % at 9.99 µM; 390,000 compounds, 0.66% hits; AID 623870;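 active = mean inhibition of replicates at least 50% and at least half of replicates each reaching 50%; inconclusive = half or more replicates reach 50% but mean below 50%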
CAL PDZ FP-2 – inhibitors of human CAL PDZ peptide binding; inhibition, % at 20 µM; purified CAL PDZ, TMR-peptide fluorescence polarization, 1 h; Q9HD26; 330,000 compounds, 0.02% hits; AID 504414;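 active = highest replicate inhibition of at least 40%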
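System: tagged CAL PDZ domain. Schedule: 1 h room-temperature incubation prior to read. Signal: fluorescence polarization (mP). Measure: percent inhibition from loss of millipolarization.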
AI-2 QS mod – modulates the Vibrio harveyi AI-2 quorum sensing system; 300,000 compounds, 0.4% hits; Vibrio harveyi JMH597 AI-2 luminescence/OD600 ratio, 9 h; hits give low values; strain lacks LuxN and CqsS sensors; 0 = neutral-control median; AID 2094; activity change, % at 7.5 µM; in the data active = activity change below about -75%, passing the limit was not always enough; inconclusive = no clear call, values can overlap the other calls;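 note: luminescence divided by OD600 gain over 9 h not by final OD600 alone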
Rce1 inhib – blocks yeast Ras-converting enzyme; 290,000 compounds, 0.27% hits; AID 2563; calls only; Q03530; yeast membranes, quenched prenylated peptide cleavage fluorescence;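 active = fall in fluorescence gain of 50% or more versus controls, with final raw signal at or below 3038400; inconclusive = same 50% fall but final raw signal above 3038400; inactive = fall in fluorescence gain under 50%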
Target sequence (Q03530 whole entry, looked up): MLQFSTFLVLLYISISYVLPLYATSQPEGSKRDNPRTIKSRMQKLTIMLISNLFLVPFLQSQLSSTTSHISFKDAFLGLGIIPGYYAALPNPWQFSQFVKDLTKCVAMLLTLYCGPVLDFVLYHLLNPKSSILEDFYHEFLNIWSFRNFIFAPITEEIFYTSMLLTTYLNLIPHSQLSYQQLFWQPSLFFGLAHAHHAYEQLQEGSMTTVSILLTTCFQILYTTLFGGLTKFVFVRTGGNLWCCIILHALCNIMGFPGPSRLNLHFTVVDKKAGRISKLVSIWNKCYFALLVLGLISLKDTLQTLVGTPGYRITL
JMH597 growth rt – retest Vibrio harveyi JMH597 growth inhibition; shares compounds with AI-2 QS mod; AID 2726; OD600 absorbance, 9 h; lacks LuxN and CqsS sensors; 750 compounds, 1% hits; growth inhibition, % at 7.5 µM;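 active = every replicate shows growth inhibition above 50%; inconclusive = at least half, but not all, replicates pass that cutoff; inactive = fewer than half of replicates pass it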
BB721 const-QS lum – retest counter-screen: lowers luminescence of constitutive-QS Vibrio harveyi BB721. shares compounds with AI-2 QS mod. 9 h. inhibition, % at 7.5 µM. 750 compounds, 95% hits;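 active = inhibition above about 80% in every replicate, not just on average, limit read from the data; inconclusive = at least half of replicates past the limit, but not all; inactive = fewer than half of replicates past the limit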
BB721 growth rt – retest: inhibitors of Vibrio harveyi BB721 growth; shares compounds with AI-2 QS mod; OD600 absorbance, 9 h; growth inhibition, % at 7.5 µM; 750 compounds, 3% hits; AID 2728;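 active = every replicate shows growth inhibition above 50%; inconclusive = at least half but not all replicates above 50% inhibition; inactive = under half of replicates above 50% inhibition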
AI-2 QS JMH597 – Vibrio harveyi AI-2 signaling luminescence modulation – JMH597 strain, confirmation. shares compounds with AI-2 QS mod. 750 compounds, 97% hits. Vibrio harveyi JMH597 AI-2 quorum sensing luminescence, 9 h; luxN and CqsS knockout, AI-2 only. inhibition, % at 7.5 µM;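 active = every replicate shows more than 75% inhibition of signal versus neutral control wells; inconclusive = half to three quarters of replicates exceed 75% inhibition; inactive = fewer than half of replicates exceed 75% inhibition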
Large screens that a line does not name were inactive (follow-up assays come after a bar, where shown). In the library only some 1.7% were active in any assay of this set; here they are far more common.

Cc1ccc(S(=O)(=O)NC2OC(=O)C(Cl)=C2Cl)cc1 (centres undefined)	none
O=C(NCc1ccccc1)c1cc2ccccc2o1	AI-2 QS mod -86 | JMH597 growth rt inactive | BB721 const-QS lum 94 | BB721 growth rt inactive | AI-2 QS JMH597 95
COc1ccccc1CCNS(=O)(=O)c1cn(C)c(=O)n(C)c1=O	none
O=C(NNc1nc2cc3c(cc2s1)OCCO3)c1ccccc1	AI-2 QS mod -93 (no result: ARNT TACC3 PPI) | JMH597 growth rt inactive | BB721 const-QS lum 98 | BB721 growth rt inactive | AI-2 QS JMH597 98
Cc1[nH]c(=O)[nH]c(=O)c1/C=N/NC(=O)CCNC(=O)OC(C)(C)C	none
O=C(Nc1ccc(F)c(F)c1)c1ccc2c(c1)OCO2	none
N/C(=N\OC(=O)CCCOc1ccccc1)c1ccccc1	AI-2 QS mod -83 | JMH597 growth rt inactive | BB721 const-QS lum 92 | BB721 growth rt inactive | AI-2 QS JMH597 93
COc1cc2c(cc1OC)C(C)N(C(=O)c1cccs1)CC2 (centres undefined)	none
O=C(NCc1ccccc1)NC12CC3CC(CC(C3)C1)C2	none
O=c1[nH]c(=O)n(Cc2ccc(Oc3ccccc3)cc2)cc1Br	AI-2 QS mod -86 (no result: ARNT TACC3 PPI) | JMH597 growth rt inactive | BB721 const-QS lum 93 | BB721 growth rt inactive | AI-2 QS JMH597 95
Cc1ccc(CSc2nnc(-c3ccco3)o2)cc1	AI-2 QS mod -82 (no result: ARNT TACC3 PPI) | JMH597 growth rt inactive | BB721 const-QS lum 96 | BB721 growth rt inactive | AI-2 QS JMH597 98
COc1ccc2nc(NNC(=O)C3COc4ccccc4O3)sc2c1 (centres undefined)	AI-2 QS mod -85 (no result: CAL PDZ FP-1) | JMH597 growth rt inactive | BB721 const-QS lum 92 | BB721 growth rt inactive | AI-2 QS JMH597 95
Cc1nn(Cc2ccc(Cl)cc2)c(C)c1NC(=O)c1c(-c2ccccc2)noc1C	AI-2 QS mod -80 (no result: CAL PDZ FP-2) | JMH597 growth rt inactive | BB721 const-QS lum 93 | BB721 growth rt inactive | AI-2 QS JMH597 94
O=C(CSc1nc(-c2ccccc2)nn1C(=O)c1ccccc1)Nc1cccc([N+](=O)[O-])c1	none
Cc1ccccc1Nc1nc(N)nc(COc2ccc(C#N)cc2)n1	AI-2 QS mod -83 (no result: Rce1 inhib) | JMH597 growth rt inactive | BB721 const-QS lum 93 | BB721 growth rt inactive | AI-2 QS JMH597 96
Cc1ccc(S(=O)(=O)N2CCOCC2)cc1C(=O)NC1CCN(Cc2ccccc2)CC1	none (no result: AI-2 QS mod, Rce1 inhib)
COc1ccc(CC(=O)OCC(=O)Nc2cccc(Cl)c2)cc1	none
Cn1c(=O)oc2cc(S(=O)(=O)Nc3ccc(Cl)cc3)ccc21	none (no result: CAL PDZ FP-1)
O=C(O)c1ccc(N/N=C/c2ccc(-c3ccc(Cl)cc3Cl)o2)cc1	AI-2 QS mod -90 | JMH597 growth rt inactive | BB721 const-QS lum 98 | BB721 growth rt inactive | AI-2 QS JMH597 97
COc1ccc(CNC(=O)Oc2ccccc2)cc1Cl	AI-2 QS mod -80 (no result: CAL PDZ FP-2) | JMH597 growth rt inactive | BB721 const-QS lum 97 | BB721 growth rt inactive | AI-2 QS JMH597 97
Cc1cc(C)nc(/N=C(\N)Nc2ccc(OCc3ccccc3)cc2)n1	none
CN(C)C1(CNC(=O)C2CCN(S(=O)(=O)c3ccccc3C(F)(F)F)CC2)CCCCC1	none
O=C(CCCc1ccccc1)NCCS(=O)(=O)N1CCN(c2ccccc2F)CC1	none
N/C(=N\OC(=O)COc1ccc2ccccc2c1)c1cccnc1	AI-2 QS mod -90 | JMH597 growth rt inactive | BB721 const-QS lum 98 | BB721 growth rt inactive | AI-2 QS JMH597 99
O=C(NCCCn1ccnc1)C(=O)NCC1OCCCN1S(=O)(=O)c1ccc(Cl)cc1 (centres undefined)	none
Cc1cc(Br)ccc1NC(=O)CCSc1ccccc1	none
COc1cccc(CSc2nnc(-c3ccc(F)cc3)o2)c1	AI-2 QS mod -91 | JMH597 growth rt inactive | BB721 const-QS lum 96 | BB721 growth rt inactive | AI-2 QS JMH597 97
O=c1[nH]c(=O)n(C2OC(CO)C(O)C2O)cc1F (centres undefined)	none (no result: AI-2 QS mod, Rce1 inhib)
CC(=O)c1cccc(NC(=O)Cn2cc3c(n2)CCCC3)c1	AI-2 QS mod -89 (no result: CAL PDZ FP-1) | JMH597 growth rt inactive | BB721 const-QS lum 97 | BB721 growth rt inactive | AI-2 QS JMH597 98
Cc1ccc(OCC(=O)O/N=C(\N)c2cccnc2)cc1	AI-2 QS mod -84 (no result: CAL PDZ FP-1) | JMH597 growth rt inactive | BB721 const-QS lum 92 | BB721 growth rt inactive | AI-2 QS JMH597 95
CCCCNC(=S)Nc1ccc(-c2nc3ccc(C)cc3s2)cc1	none
CC(=O)c1cn(CC(=O)Nc2ccccc2F)c2ccccc12	none (no result: AI-2 QS mod, Rce1 inhib)
Fc1ccccc1CSc1nnc(-c2ccccc2)o1	AI-2 QS mod -93 | JMH597 growth rt inactive | BB721 const-QS lum 98 | BB721 growth rt inactive | AI-2 QS JMH597 98
O=C(Nc1ccccc1OC(F)F)c1ccccc1	none (no result: CAL PDZ FP-1)
Cc1ccc(-c2cc(NC(=O)c3ccccc3[N+](=O)[O-])n[nH]2)cc1	AI-2 QS mod -95 | JMH597 growth rt inactive | BB721 const-QS lum 97 | BB721 growth rt inactive | AI-2 QS JMH597 98
c1ccc(CSc2nnc(-c3ccco3)o2)cc1	AI-2 QS mod -87 | JMH597 growth rt inactive | BB721 const-QS lum 95 | BB721 growth rt inactive | AI-2 QS JMH597 96
O=C(Nc1cc(-c2ccccc2)[nH]n1)c1ccc(Cl)cc1	AI-2 QS mod -82 (no result: CAL PDZ FP-1) | JMH597 growth rt inactive | BB721 const-QS lum 96 | BB721 growth rt inactive | AI-2 QS JMH597 96
O=C(CN1C(=O)NC2(CCc3ccccc32)C1=O)Nc1ccc(N2CCOCC2)cc1 (centres undefined)	AI-2 QS mod -89 | JMH597 growth rt inactive | BB721 const-QS lum 88 | BB721 growth rt inactive | AI-2 QS JMH597 93
c1ccc(CNc2nc(-c3cccnc3)cs2)cc1	AI-2 QS mod -83 | JMH597 growth rt inactive | BB721 const-QS lum 94 | BB721 growth rt inactive | AI-2 QS JMH597 97
O=[N+]([O-])c1ccc(CP(=O)(c2ccccc2)c2ccccc2)cc1	none
CCCCCn1c(=O)c2ccccc2n2c(=S)[nH]nc12	none
CCN(CC)S(=O)(=O)c1ccc(Oc2cccc(C(C)=O)c2)nc1	AI-2 QS mod -85 | JMH597 growth rt inactive | BB721 const-QS lum 95 | BB721 growth rt inactive | AI-2 QS JMH597 96
O=C(O)c1ccc(NCc2ccc(Br)cc2)cc1	AI-2 QS mod -96 (no result: CAL PDZ FP-1) | JMH597 growth rt inactive | BB721 const-QS lum 100 | BB721 growth rt inactive | AI-2 QS JMH597 100
CCn1cc(C(=O)N[C@H](C(=O)NCCCOC)C(C)C)c(=O)c2cc3c(cc21)OCO3	none

High-throughput results deposited in PubChem BioAssay by Broad Institute.
